Results from ChEMBL document CHEMBL4145449, “Synthesis and biological evaluation of novel thiazole- VX-809 hybrid derivatives as F508del correctors by QSAR-based filtering tools” (Eur J Med Chem, 2018).
The source made the active and inactive calls. The calls are words filed in the database; no cut-off is given here.

Columns and labels:
[1] = target: T1, Cystic fibrosis transmembrane conductance regulator (Homo sapiens, UniProt P13569, F508DEL); assay: Corrector activity at CFTR F508-del mutant (unknown origin) expressed in human CFBE41o cells harboring HS-YFP preincubated for 24 hrs followed by forskolin/genistein stimulation for 30 mins by fluorescence assay; assay type: cell-based
[2] = system: Cystic fibrosis transmembrane conductance regulator (Homo sapiens), P13569 [F508del]; assay: Synergistic corrector activity at CFTR F508-del mutant (unknown origin) expressed in human CFBE41o cells harboring HS-YFP preincubated for 24 hrs followed by forskolin/genistein stimulation for 30 mins in presence of VX-809 by fluorescence assay; assay type: cell-based
How it was run: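 CFBE41o- cells co-expressing F508del-CFTR and HS-YFP treated 24 h with compound (2, 10 or 25 μM) together with VX-809 (1 μM), then stimulated 30 min at 37 °C with forskolin (20 μM) and genistein (50 μM). Iodide influx (final 100 mM) measured as HS-YFP quenching rate.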

[3] = system: Cystic fibrosis transmembrane conductance regulator (Homo sapiens), P13569 [F508del]; assay: Potentiator activity at CFTR F508-del mutant (unknown origin) expressed in human CFBE41o cells harboring HS-YFP assessed as increase in forskolin-stimulated aninon permeability up to 25 uM after 30 mins by fluorescence assay; assay type: cell-based
How it was run: (§1)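 F508del-CFTR/HS-YFP CFBE41o- cells were rescued by 24 h incubation at 27 °C, then exposed 30 min to forskolin (20 μM) plus test compound in PBS. Iodide added to final 100 mM; HS-YFP quenching rate (initial slope dF/dt) from exponential fit of final 10 s, normalized to initial background-subtracted fluorescence; compared with forskolin alone.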

[4] = system: Cystic fibrosis transmembrane conductance regulator (Homo sapiens), P13569 [F508del]; assay: Potentiator activity at CFTR F508-del mutant (unknown origin) expressed in human CFBE41o cells harboring HS-YFP assessed as increase in forskolin-stimulated aninon permeability at 25 uM after 30 mins by fluorescence assay; assay type: cell-based; how it was run: as §1
[5] = target: T1, Cystic fibrosis transmembrane conductance regulator; assay: Corrector activity at CFTR F508-del mutant (unknown origin)
How it was run: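 CFBE41o- bronchial cells stably co-expressing F508del-CFTR and HS-YFP, 50,000 cells/well, 24 h at 37 °C, then 24 h with compound at different concentrations; 30 min stimulation at 37 °C with forskolin (20 μM) plus genistein (50 μM) in PBS. Iodide injection (final 100 mM), initial quenching slope from exponential fit; EC50 from Hill equation fits.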

[6] = target: T1, Cystic fibrosis transmembrane conductance regulator; assay: Potentiator activity at CFTR F508-del mutant (unknown origin); how it was run: as §1

T1 sequence (P13569 as listed by the source): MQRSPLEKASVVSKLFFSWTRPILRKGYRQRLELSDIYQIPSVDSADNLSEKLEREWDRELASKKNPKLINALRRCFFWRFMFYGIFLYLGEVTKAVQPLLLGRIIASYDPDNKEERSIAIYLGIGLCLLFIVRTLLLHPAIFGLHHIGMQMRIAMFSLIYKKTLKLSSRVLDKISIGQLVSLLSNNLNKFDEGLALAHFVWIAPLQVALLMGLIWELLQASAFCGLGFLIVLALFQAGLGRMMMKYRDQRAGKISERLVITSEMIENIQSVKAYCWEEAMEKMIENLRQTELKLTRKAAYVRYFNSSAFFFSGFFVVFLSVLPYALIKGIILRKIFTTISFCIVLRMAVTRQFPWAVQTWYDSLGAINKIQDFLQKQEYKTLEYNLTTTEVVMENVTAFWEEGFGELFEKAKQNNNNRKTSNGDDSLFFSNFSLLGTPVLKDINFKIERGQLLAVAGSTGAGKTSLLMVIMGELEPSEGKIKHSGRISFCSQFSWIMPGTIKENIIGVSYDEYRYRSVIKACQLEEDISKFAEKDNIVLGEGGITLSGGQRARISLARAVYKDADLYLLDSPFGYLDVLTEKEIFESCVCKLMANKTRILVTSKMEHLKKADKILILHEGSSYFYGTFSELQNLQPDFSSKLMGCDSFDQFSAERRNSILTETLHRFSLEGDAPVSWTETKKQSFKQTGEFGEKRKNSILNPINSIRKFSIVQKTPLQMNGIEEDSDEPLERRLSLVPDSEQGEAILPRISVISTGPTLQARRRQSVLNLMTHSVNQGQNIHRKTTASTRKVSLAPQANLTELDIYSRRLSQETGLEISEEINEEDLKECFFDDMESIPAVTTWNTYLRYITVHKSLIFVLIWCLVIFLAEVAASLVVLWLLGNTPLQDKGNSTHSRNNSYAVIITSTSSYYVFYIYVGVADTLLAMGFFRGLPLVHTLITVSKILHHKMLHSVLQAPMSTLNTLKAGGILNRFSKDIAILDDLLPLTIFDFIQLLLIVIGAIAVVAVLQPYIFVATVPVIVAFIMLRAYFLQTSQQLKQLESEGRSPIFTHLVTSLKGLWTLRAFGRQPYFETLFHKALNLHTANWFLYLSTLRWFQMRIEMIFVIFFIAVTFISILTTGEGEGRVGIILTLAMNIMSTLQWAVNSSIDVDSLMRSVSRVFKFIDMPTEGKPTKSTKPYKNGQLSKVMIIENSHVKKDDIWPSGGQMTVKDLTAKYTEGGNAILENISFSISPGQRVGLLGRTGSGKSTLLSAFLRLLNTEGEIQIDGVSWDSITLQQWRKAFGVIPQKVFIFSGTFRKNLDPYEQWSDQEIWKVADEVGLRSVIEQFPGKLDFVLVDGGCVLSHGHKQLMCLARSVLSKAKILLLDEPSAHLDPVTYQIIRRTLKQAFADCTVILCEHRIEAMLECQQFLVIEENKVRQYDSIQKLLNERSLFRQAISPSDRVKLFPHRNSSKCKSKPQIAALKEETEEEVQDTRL
Chain of Cystic fibrosis transmembrane conductance regulator (Homo sapiens), P13569 [F508del] (P13569 as listed by the source): as above

| EC50 ([1]; read-out: EC50) | Activity [2] | Activity [3] | EC50 ([1]; read-out: pEC50 (converted)) | SMILES | further results |
| --- | --- | --- | --- | --- | --- |
| 2.1 µM | inactive | inactive |  | O=C(Nc1nc(-c2cccc(F)c2)cs1)C1(c2ccc3c(c2)OCO3)CC1 |  |
|  |  |  | 100 µM | COc1ccccc1C(=O)N1CCN(c2nc3cc(C)cc(C)c3cc2C#N)CC1 |  |
|  |  |  | 100 µM | CCN(C(C)=O)C1CCN(c2nc(-c3ccccn3)nc3c2CN(Cc2ccc(Cl)cc2)CC3)C1 (centres undefined) |  |
| > 5 µM | inactive | inactive | > 5.01 µM | O=C(O)c1ccc(-c2csc(NC(=O)C3(c4ccc5c(c4)OCO5)CC3)n2)cc1 |  |
|  |  |  | 100 µM | CN(C)CCN1CCN(c2nc(-c3ccccn3)nc3c2CN(Cc2ccc(F)cc2)CC3)CC1 |  |
| 1.6 µM | inactive | inactive |  | Cc1sc(NC(=O)C2(c3ccc4c(c3)OCO4)CC2)nc1-c1ccccc1 |  |
|  |  |  | > 100 µM | NC(=O)C1CCN(c2nc(-c3cccnc3)nc3c2CN(Cc2ccccc2)CC3)CC1 |  |
|  |  |  | 0.2 µM | Fc1ccc(CN2CCc3nc(-c4ccccn4)nc(NCCCN4CCCC4)c3C2)cc1 |  |
|  |  |  | 0.2 µM | CC(=O)NCCCNc1nc(-c2ccccn2)nc2c1CN(Cc1ccc(F)cc1)CC2 |  |
|  |  |  | 100 µM | CN1CCN(CCCNc2nc(-c3ccncc3)nc3c2CN(Cc2ccccc2)CC3)CC1 |  |
|  |  |  | > 100 µM | CN(C)CCN1CCN(c2nc(-c3cccnc3)nc3c2CN(Cc2ccccc2)CC3)CC1 |  |
|  |  |  | 100 µM | COc1ccc(C(=O)N2CCN(c3nc4cc(C)cc(C)c4cc3C#N)CC2)cc1 |  |
|  |  |  | 13.2 µM | Cc1cc(C)c2cc(C#N)c(NCCCNC(=O)c3ccncc3)nc2c1 |  |
| 2.3 µM | inactive |  |  | O=C(Nc1nc(-c2cccc(O)c2)cs1)C1(c2ccc3c(c2)OCO3)CC1 | Activity [4]: 50% |
|  |  |  | 100 µM | CN(C)CCN1CCN(c2nc(-c3ccncc3)nc3c2CN(Cc2ccccc2)CC3)CC1 |  |
|  |  |  | > 100 µM | Cc1cc(C)c2cc(C#N)c(NCCNC(=O)c3ccccn3)nc2c1 |  |

| EC50 ([1]; read-out: EC50) | Activity [2] | Activity [3] | EC50 ([1]; read-out: pEC50 (converted)) | SMILES | further results |
| --- | --- | --- | --- | --- | --- |
| 8.2 µM | inactive | inactive |  | O=C(Nc1nc(-c2cccc(Cl)c2)cs1)C1(c2ccc3c(c2)OCO3)CC1 |  |
| 2.2 µM | inactive |  |  | O=C(Nc1cccc2cccnc12)C1(c2ccc3c(c2)OCO3)CC1 | Activity [4]: 50% |
|  |  |  | 100 µM | COc1cccc(C(=O)N2CCN(c3nc4cc(C)cc(C)c4cc3C#N)CC2)c1 |  |
|  |  |  | > 100 µM | Cc1cc(C)c2cc(C#N)c(NCCNC(=O)c3ccccc3)nc2c1 |  |
|  |  |  | > 100 µM | COc1ccccc1C(=O)NCCCNc1nc2cc(C)cc(C)c2cc1C#N |  |
|  |  |  | 100 µM | CN(C)CCN1CCN(c2nc(-c3ccccn3)nc3c2CN(S(=O)(=O)c2ccccc2)CC3)CC1 |  |
|  |  |  | 100 µM | Cc1cc(C)c2cc(C#N)c(N3CCN(C(=O)c4ccccn4)CC3)nc2c1 |  |
|  |  |  | 100 µM | NC(=O)CN1CCN(c2nc(-c3cccnc3)nc3c2CN(Cc2ccccc2)CC3)CC1 |  |
|  |  |  | > 100 µM | CN1CCN(CCCNc2nc(-c3cccnc3)nc3c2CN(Cc2ccccc2)CC3)CC1 |  |
|  |  |  | 100 µM | Cc1cc(C)c2cc(C#N)c(N3CCN(C(=O)c4ccncc4)CC3)nc2c1 |  |
|  |  |  | 100 µM | COc1ccc(CN2CCc3nc(-c4ccccn4)nc(N4CCN(CCN(C)C)CC4)c3C2)cc1 |  |
|  |  |  | 100 µM | Cc1cc(C)c2cc(C#N)c(NCCCNC(=O)c3ccccn3)nc2c1 |  |
|  |  |  | 0.759 µM | Cc1nc(NC(=O)C(C)(C)C)sc1-c1cc(Cc2ccccc2)n(C(=O)NCc2ccccc2)n1 |  |
|  |  |  | 100 µM | CN(C)CCN1CCN(c2nc(-c3ccccn3)nc3c2CN(C(=O)c2ccccc2)CC3)CC1 |  |
|  |  |  | 100 µM | Cc1cc(C)c2cc(C#N)c(N3CCN(C(=O)c4cccnc4)CC3)nc2c1 |  |
| 0.087 µM | inactive | inactive |  | O=C(c1ccccc1)c1sc(NC(=O)C2(c3ccc4c(c3)OCO4)CC2)nc1-c1ccccc1 |  |

More lines, now with the values behind:

| SMILES | EC50 ([1]; read-out: EC50) | Activity [2] | Activity [3] | EC50 ([1]; read-out: pEC50 (converted)) | further results |
| --- | --- | --- | --- | --- | --- |
| CCOC(=O)n1nc(-c2sc(NC(=O)C(C)(C)C)nc2C)cc1Cc1ccccc1 |  |  |  | 8.51 µM |  |
| Cc1sc(NC(=O)C2(c3ccc4c(c3)OCO4)CC2)nc1-c1ccc(Cl)cc1 | 2.9 µM | inactive | inactive |  |  |
| Cc1sc(NC(=O)C2(c3ccc4c(c3)OCO4)CC2)nc1-c1ccc(O)cc1 | 3.9 µM | inactive | inactive |  |  |
| CSc1cccc(NC(=O)C2(c3ccc4c(c3)OCO4)CC2)c1 | 8 µM | inactive | inactive |  |  |
| C=CCc1cc(-c2sc(NC(=O)C(C)(C)C)nc2C)nn1C(=O)Nc1ccccc1 |  |  |  | 3.02 µM |  |
| CCOC(=O)c1sc(NC(=O)C2(c3ccc4c(c3)OCO4)CC2)nc1-c1cccc(Cl)c1 | 0.55 µM | inactive | inactive |  |  |
| Cc1sc(NC(=O)C2(c3ccc4c(c3)OCO4)CC2)nc1-c1ccc(Br)cc1 | 1.9 µM | inactive | inactive |  |  |
| O=C(Nc1nc(-c2ccc(O)cc2)cs1)C1(c2ccc3c(c2)OC(F)(F)O3)CC1 | 1.7 µM | inactive | inactive |  |  |
| O=C(Nc1ncc(Cc2ccccc2Cl)s1)C(c1ccccc1)c1ccccc1 |  |  |  |  | EC50 [5]: 16 µM; EC50 [6]: 7.9 µM |
| COc1ccc(NC(=O)c2cc(-c3sc(NC(=O)C(C)(C)C)nc3C)n(-c3ccc(Br)cc3)n2)cc1 |  |  |  | 3.39 µM |  |
| O=C(Nc1nc(-c2ccc(Cl)cc2)cs1)C1(c2ccc3c(c2)OCO3)CC1 | 2.9 µM | inactive | inactive |  |  |
| Cc1sc(NC(=O)C2(c3ccc4c(c3)OCO4)CC2)nc1-c1ccc(F)cc1 | 0.9 µM | inactive | inactive |  |  |
| COc1ccc(Cl)cc1Nc1nc(-c2sc(NC(=O)C(C)(C)C)nc2C)cs1 |  |  |  | 0.708 µM |  |
| C=CCc1cc(-c2sc(NC(=O)C(C)(C)C)nc2C)nn1C(=O)Nc1ccc(OC)cc1 |  |  |  | 0.933 µM |  |
| COc1cccc(C(=O)NCCNc2nc3cc(C)cc(C)c3cc2C#N)c1 |  |  |  |  | EC50 [5]: 1.5 µM; EC50 [6]: 5.9 µM |
| O=C(Nc1nc(-c2ccc(Br)cc2)cs1)C1(c2ccc3c(c2)OCO3)CC1 | 4.9 µM | inactive | inactive |  |  |

| SMILES | EC50 ([1]; read-out: EC50) | Activity [2] | Activity [3] | EC50 ([1]; read-out: pEC50 (converted)) | further results |
| --- | --- | --- | --- | --- | --- |
| O=C(Nc1nc(-c2cccc(O)c2)cs1)C1(c2ccc3c(c2)OC(F)(F)O3)CC1 | 1.3 µM | inactive | inactive |  |  |
| Cc1sc(NC(=O)C2(c3ccc4c(c3)OC(F)(F)O4)CC2)nc1-c1ccc(Br)cc1 | 3.8 µM | inactive | inactive |  |  |
| O=C(Nc1nc(-c2ccc(O)cc2)cs1)C1(c2ccc3c(c2)OCO3)CC1 | 1.8 µM | inactive | inactive |  |  |
| Cc1sc(NC(=O)C2(c3ccc4c(c3)OCO4)CC2)nc1-c1cccc(O)c1 | 1.2 µM | inactive |  |  | Activity [4]: 50% |
| O=C(Nc1nc(-c2ccc(I)cc2)cs1)C1(c2ccc3c(c2)OCO3)CC1 | 1.2 µM | inactive | inactive |  |  |
| CCOC(=O)c1sc(NC(=O)C2(c3ccc4c(c3)OCO4)CC2)nc1-c1ccc(Br)cc1 | 0.3 µM | inactive | inactive |  |  |
| O=C(Nc1nc(-c2cccc(Cl)c2)cs1)C1(c2ccc3c(c2)OC(F)(F)O3)CC1 |  | inactive | inactive |  |  |
| COc1ccc(NC(=O)n2nc(-c3sc(NC(=O)C(C)(C)C)nc3C)cc2Cc2cc(Cl)ccc2OC)cc1 |  |  |  | 1 µM |  |
| Cc1sc(NC(=O)C2(c3ccc4c(c3)OCO4)CC2)nc1-c1cccc(Cl)c1 | 2.3 µM | inactive | inactive |  |  |
| COc1ccc(Cl)cc1Cc1cc(-c2sc(NC(=O)C(C)(C)C)nc2C)nn1C(=O)NCCO |  |  |  | 3.02 µM |  |
| CC(=O)Nc1ccc(-c2csc(NC(=O)C3(c4ccc5c(c4)OCO5)CC3)n2)cc1 | > 5 µM | inactive | inactive | > 5.01 µM |  |
| Cc1sc(NC(=O)C2(c3ccc4c(c3)OCO4)CC2)nc1-c1ccc(C(=O)O)cc1 | 2.9 µM | inactive | inactive |  |  |
| CC(=O)c1sc(NC(=O)C2(c3ccc4c(c3)OCO4)CC2)nc1C |  | inactive | inactive |  |  |
| Cc1sc(NC(=O)C2(c3ccc4c(c3)OC(F)(F)O4)CC2)nc1-c1cccc(Cl)c1 | 5.4 µM | inactive | inactive |  |  |
| CCOC(=O)c1sc(NC(=O)C2(c3ccc4c(c3)OCO4)CC2)nc1-c1ccc(Cl)cc1 | 0.9 µM | inactive | inactive |  |  |
| COc1ccc(Cl)cc1Cc1cc(-c2sc(NC(=O)C(C)(C)C)nc2C)nn1C(=O)N1CCOCC1 |  |  |  | 1 µM |  |
